These results are taken from ChEMBL document CHEMBL3091318, “Potent and broad-spectrum antibacterial activity of indole-based bisamidine antibiotics: synthesis and SAR of novel analogs of MBX 1066 and MBX 1090” (2013).

Structures are written as SMILES. ≈ marks a conversion by molar mass, not a printed value. Where only a bound is given, the exact number is not on record here.

Common to all, as to assay type: functional
In experiment [1] the test system is Escherichia coli. In words: Antimicrobial activity against TolC efflux-deficient Escherichia coli K-12 after 16 to 20 hrs by broth microdilution method. A digest of the protocol:
(§1)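 CLSI broth microdilution. Log-phase cultures grown in cation-adjusted Mueller–Hinton broth and seeded at 1×10^5 CFU/mL. Plates incubated at 37 °C with shaking for 16–20 h. DMSO stocks of compound were diluted into medium to 1% DMSO final. Growth was read as OD600. MIC (μg/ml) is the lowest concentration with no apparent growth, averaged over at least 3 assays.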
(In general: Broth dilution looks for growth in wells or tubes with falling amounts of substance.)

Experiment [2] concerns Escherichia coli. Description: Antimicrobial activity against efflux pump-positive Escherichia coli K-12 after 16 to 20 hrs by broth microdilution method. A digest of the protocol:
as §1

Experiment [3] concerns Pseudomonas aeruginosa. In words: Antimicrobial activity against efflux pump mexAB-oprM-deficient Pseudomonas aeruginosa PAO1 after 16 to 20 hrs by broth microdilution method. A digest of the protocol: as §1
The subject of experiment [4] is Enterococcus faecalis. In words: Antimicrobial activity vancomycin-resistant Enterococcus faecalis ATCC 51575 after 16 to 20 hrs by broth microdilution method. The essentials:
(§2)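 CLSI broth microdilution. Log-phase cultures in cation-adjusted Mueller–Hinton broth were seeded at 1×10^5 CFU/mL and incubated at 37 °C with shaking for 16–20 h. Compounds were diluted from DMSO stocks to a final 1% DMSO. Growth was read as OD600, and MIC was taken as the lowest concentration with no apparent growth. At least 3 runs were done, and the average MIC is reported in μg/ml.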

Experiment [5] has as its system Staphylococcus aureus. Description: Antimicrobial activity against Staphylococcus aureus ATCC 25923 after 16 to 20 hrs by broth microdilution method. The essentials: as §2
In experiment [6] the test system is Staphylococcus aureus. Description: Antimicrobial activity methicillin-resistant against Staphylococcus aureus clinical isolate 1094 after 16 to 20 hrs by broth microdilution method.
Experiment [7] has as its system Enterococcus faecalis. In words: Antimicrobial activity Enterococcus faecalis ATCC 29212 after 16 to 20 hrs by broth microdilution method. A digest of the protocol:
as §1

The subject of experiment [8] is Bacillus anthracis. Description: Antimicrobial activity against Bacillus anthracis Sterne after 16 to 20 hrs by broth microdilution method. A digest of the protocol:
as §2

For experiment [9], the system named is Pseudomonas aeruginosa. Description: Antimicrobial activity against efflux pump-positive Pseudomonas aeruginosa PAO1 ATCC BAA-47 after 16 to 20 hrs by broth microdilution method. A digest of the protocol:
as §1

Experiment [10] concerns Acinetobacter baumannii. Description: Antimicrobial activity against Acinetobacter baumannii ATCC 19606 after 16 to 20 hrs by broth microdilution method. A digest of the protocol: as §1
Experiment [11] relates to Haemophilus influenzae. Description: Antimicrobial activity against Haemophilus influenzae ATCC 10211 after 16 to 20 hrs by broth microdilution method. The essentials: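 Broth microdilution per CLSI in Haemophilus Test Medium at 37 °C under 5% CO₂ for 16–20 h, seeded at 1×10^5 CFU/mL. Compound was added from DMSO stocks to 1% DMSO final. Growth was read as OD600. MIC (μg/ml) is the lowest concentration without apparent growth, averaged from at least 3 runs.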

The subject of experiment [12] is Klebsiella pneumoniae. Description: Antimicrobial activity against Klebsiella pneumoniae ATCC 13882 after 16 to 20 hrs by broth microdilution method. The essentials:
as §1

Experiment [13] has as its system Escherichia coli. In words: Selectivity ratio of MIC for efflux pump-positive Escherichia coli K-12 to MIC for TolC efflux-deficient Escherichia coli K-12.
For experiment [14], the system named is Pseudomonas aeruginosa. Description: Selectivity ratio of MIC for efflux pump-positive Pseudomonas aeruginosa PAO1 ATCC BAA-47 to MIC for efflux pump mexAB-oprM-deficient Pseudomonas aeruginosa PAO1.
For experiment [15], the system named is Pseudomonas aeruginosa. In words: Ratio of MBX 1066 MIC to compound MIC for Pseudomonas aeruginosa PAO1 ATCC BAA-47 after 16 to 20 hrs by broth microdilution method.
Experiment [16] concerns Escherichia coli. Description: Ratio of MBX 1066 MIC to compound MIC for Escherichia coli K-12 after 16 to 20 hrs by broth microdilution method.

Turning to `O=C(O)C(F)(F)F.c1cc2cc(-c3ccc(-c4cc5ccc(C6=NCCN6)cc5[nH]4)s3)[nH]c2cc1C1=NCCN1`, the MIC stood at 0.31 µg/mL in [1]; 0.63 µg/mL in experiment [2]; 1.25 µg/mL in [3]; 1.25 µg/mL in experiment [4]; 0.16 µg/mL in experiment [5]; 0.31 µg/mL in experiment [6]. The MIC turned out to be 1.25 µg/mL in experiment [7]; 0.16 µg/mL in experiment [8]; 10 µg/mL in experiment [9]; 10 µg/mL in experiment [10]; 0.63 µg/mL in [11]; 0.63 µg/mL in [12].
`O=C(O)c1cn(C2CC2)c2cc(N3CCNCC3)c(F)cc2c1=O` [CIPROFLOXACIN]: the MIC in [1] is no more than 0.02 µg/mL; in experiment [2], no more than 0.02 µg/mL; in experiment [3], no more than 0.02 µg/mL; in experiment [4] it was 0.63 µg/mL (≈ 1.9 µM); in experiment [5], 0.31 µg/mL (≈ 0.936 µM); in [7] it was 1.25 µg/mL (≈ 3.77 µM). The MIC amounted to 0.08 µg/mL (≈ 0.241 µM) in [8]; 0.63 µg/mL (≈ 1.9 µM) in experiment [9]; 1.25 µg/mL (≈ 3.77 µM) in [10]; 10 µg/mL (≈ 30.2 µM) in [11]; 0.04 µg/mL (≈ 0.121 µM) in [12].
Turning to `O=C(O)C(F)(F)F.c1cc2cc(-c3ccc(-c4cc5ccc(C6=NCCN6)cc5[nH]4)cc3)[nH]c2cc1C1=NCCN1`, the MIC turned out to be 0.16 µg/mL in [1]; 1.25 µg/mL in [2]; 1.25 µg/mL in experiment [3]; 0.16 µg/mL in experiment [4]; 0.16 µg/mL in experiment [5]; 0.16 µg/mL in [6]. Moreover, the MIC is 0.16 µg/mL in experiment [7]; 0.31 µg/mL in experiment [8]; 7.5 µg/mL in experiment [9]; greater than 80 µg/mL in [10]; 0.63 µg/mL in [11]; 0.31 µg/mL in experiment [12]. Moreover, the Ratio in experiment [13] is on record as 8; in experiment [14], 6.
Consider `O=C(O)C(F)(F)F.OC1CN=C(c2ccc3cc(-c4ccc(-c5cc6ccc(C7=NCC(O)CN7)cc6[nH]5)cc4)[nH]c3c2)NC1` (stereo unspecified), for which the MIC in experiment [1] came to 0.63 µg/mL; in experiment [2], 1.25 µg/mL; in experiment [3], 0.31 µg/mL; in experiment [4], 0.63 µg/mL; in experiment [5] it was 0.31 µg/mL; in [6], 0.31 µg/mL. Besides, the MIC in experiment [7] was 0.16 µg/mL; in experiment [8] it was 0.16 µg/mL; in experiment [9] it was 1.25 µg/mL; in [10], greater than 80 µg/mL; in [11] it was 1.25 µg/mL; in [12], 0.63 µg/mL.
Take `O=C(O)C(F)(F)F.c1cc2cc(-c3ccc(-c4cc5ccc(C6=NCCCN6)cc5[nH]4)cc3)[nH]c2cc1C1=NCCCN1`: the MIC in experiment [1] worked out at 0.16 µg/mL; in experiment [2] it was 0.16 µg/mL; in experiment [3], 0.31 µg/mL; in experiment [4] it was 0.08 µg/mL; in [5] it was 0.08 µg/mL; in experiment [6], 0.08 µg/mL. Also, the MIC worked out at 0.08 µg/mL in experiment [7]; 0.08 µg/mL in [8]; 0.31 µg/mL in experiment [9]; 2.5 µg/mL in experiment [10]; 0.31 µg/mL in experiment [11]; 0.31 µg/mL in [12]. Moreover, the Ratio in experiment [15] was greater than 20; in [16], 10.
For `CC1(C)CN=C(c2ccc3cc(-c4ccc(-c5cc6ccc(C7=NCC(C)(C)CN7)cc6[nH]5)cc4)[nH]c3c2)NC1.O=C(O)C(F)(F)F`, the MIC in experiment [1] came to 0.63 µg/mL; in experiment [2], 0.63 µg/mL; in experiment [3], 40 µg/mL; in experiment [4] it was 0.63 µg/mL; in [5], 0.31 µg/mL; in experiment [6], 0.31 µg/mL. The MIC in experiment [7] was 0.31 µg/mL; in experiment [8], 0.31 µg/mL; in experiment [9] it was 10 µg/mL; in experiment [10], greater than 80 µg/mL; in [11] it was 2.5 µg/mL; in experiment [12], 0.63 µg/mL.
Regarding `O=C(O)C(F)(F)F.c1cc2cc(-c3ccc(-c4cc5ccc(C6=NCCN6)cc5[nH]4)o3)[nH]c2cc1C1=NCCN1`, the MIC is 0.63 µg/mL in experiment [1]; 20 µg/mL in experiment [2]; greater than 80 µg/mL in experiment [3]; greater than 80 µg/mL in [4]; 40 µg/mL in experiment [5]; 40 µg/mL in experiment [6]. Besides, the MIC in experiment [7] is greater than 80 µg/mL; in experiment [8], 5 µg/mL; in [9] it was greater than 80 µg/mL; in experiment [10], greater than 80 µg/mL; in experiment [12] it was greater than 80 µg/mL.
On to `CC1CN=C(c2ccc3cc(-c4ccc(-c5cc6ccc(C7=NCC(C)CN7)cc6[nH]5)cc4)[nH]c3c2)NC1.O=C(O)C(F)(F)F` (stereo unspecified), for which the MIC in experiment [1] is 0.16 µg/mL; in experiment [2] it was 0.31 µg/mL; in experiment [3] it was 0.63 µg/mL; in [4], 0.08 µg/mL; in experiment [5] it was 0.08 µg/mL; in [6], 0.08 µg/mL. The MIC came to 0.16 µg/mL in experiment [7]; 0.08 µg/mL in [8]; 0.63 µg/mL in [9]; 40 µg/mL in [10]; 1.25 µg/mL in [11]; 0.31 µg/mL in experiment [12].
With `CC(=O)O.c1cc2cc(-c3ccc(-c4cc5ccc(C6=NCCCN6)cc5[nH]4)nc3)[nH]c2cc1C1=NCCCN1`, the MIC in [1] came out at 0.16 µg/mL; in [2], 0.63 µg/mL; in [3] it was 2.5 µg/mL; in [4], 0.16 µg/mL; in experiment [5], 0.16 µg/mL; in [6], 0.16 µg/mL. Also, the MIC turned out to be 0.63 µg/mL in experiment [7]; 0.16 µg/mL in [8]; 2.5 µg/mL in experiment [9]; 20 µg/mL in [10]; 2.5 µg/mL in experiment [11]; 5 µg/mL in [12].
In the case of `NCc1ccc2cc(-c3ccc(-c4cc5ccc(CN)cc5[nH]4)cc3)[nH]c2c1.O=C(O)C(F)(F)F`, the MIC in experiment [1] turned out to be 1.25 µg/mL; in experiment [2] it was 5 µg/mL; in [3], 40 µg/mL; in experiment [4], 1.25 µg/mL; in experiment [5] it was 0.63 µg/mL; in [6] it was 1.25 µg/mL. Also, the MIC in experiment [7] was 1.25 µg/mL; in [8], 1.25 µg/mL; in experiment [9], 40 µg/mL; in experiment [10], greater than 80 µg/mL; in experiment [12], 2.5 µg/mL.
